ChEMBL document CHEMBL4627345, “Anti-inflammatory effect and inhibition of nitric oxide production by targeting COXs and iNOS enzymes with the 1,2-diphenylbenzimidazole pharmacophore” (Bioorg Med Chem, 2020)
Active and inactive are the calls of the source. The calls are words filed in the database; no cut-off is given here.

How the values were obtained:
[1] = Cytotoxicity against mouse RAW264.7 cells assessed as cell viability at 100 uM measured after 24 hrs by MTT assay relative to control; type: cell-based; conditions: read-out: Activity
How it was run: (§1)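 RAW 264.7 murine macrophages grown in RPMI-1640 with 10% heat-inactivated FBS at 37 °C, 5% CO2. Cells seeded at 4 x10^4 per well and exposed 24 h to 0–500 µM compound (DMSO 0.2% final). Medium replaced with 0.5 mg/mL MTT for 4 h, formazan dissolved in isopropanol, absorbance read at 570 nm. Triplicates in three independent experiments.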

[2] = molecular target: T1, Prostaglandin G/H synthase 1 (Bos taurus) (UniProt O62664); assay: Inhibition of bovine COX1 at 100 uM using arachidonic acid as substrate preincubated for 5 mins followed by substrate addition and measured after 5 mins by […]-based fluorescence assay relative to control
T1 sequence (whole entry): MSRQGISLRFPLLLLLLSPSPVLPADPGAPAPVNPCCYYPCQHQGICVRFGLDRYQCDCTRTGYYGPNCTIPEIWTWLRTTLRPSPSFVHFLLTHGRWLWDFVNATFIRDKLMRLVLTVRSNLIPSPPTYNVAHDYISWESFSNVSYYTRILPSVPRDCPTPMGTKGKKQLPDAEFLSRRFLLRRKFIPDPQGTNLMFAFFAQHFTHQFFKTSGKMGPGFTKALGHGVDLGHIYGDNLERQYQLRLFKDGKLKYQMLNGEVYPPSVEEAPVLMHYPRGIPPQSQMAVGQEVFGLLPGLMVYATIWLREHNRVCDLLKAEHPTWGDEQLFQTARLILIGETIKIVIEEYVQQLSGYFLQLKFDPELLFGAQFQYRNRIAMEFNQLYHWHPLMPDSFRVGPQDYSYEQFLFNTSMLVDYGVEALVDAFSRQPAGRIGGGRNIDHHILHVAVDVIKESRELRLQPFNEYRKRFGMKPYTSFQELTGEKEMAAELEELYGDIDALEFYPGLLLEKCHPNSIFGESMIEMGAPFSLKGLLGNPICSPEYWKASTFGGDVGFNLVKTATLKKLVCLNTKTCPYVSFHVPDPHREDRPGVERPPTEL
How it was run: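 Bovine COX-1 preincubated 5 min in buffer with compound (100 µM) or SC-560 as reference. ADHP and arachidonic acid then added, and resorufin fluorescence read after 5 min (ex 530–540 / em 585–595 nm). Resorufin arises from ADHP reacting with the COX-derived PGG2.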

[3] = Selectivity index, ratio of inhibition of human recombinant COX-2 at 100 uM to inhibition of bovine COX-1 at 100 uM
How it was run: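 SI is COX-2/COX-1 activity ratio. Percent inhibition at 100 µM: human recombinant COX-2 (15 min preincubation) and bovine COX-1 (5 min preincubation). Fluorometric ADHP/arachidonic acid read-out after 5 min.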

[4] = molecular target: T2, Nitric oxide synthase, inducible (Mus musculus) (UniProt P29477); assay: Inhibition of iNOS in mouse macrophages assessed as reduction in LPS-induced nitric oxide production at 50 uM incubated for overnight by griess assay relative to control
T2 sequence (whole entry): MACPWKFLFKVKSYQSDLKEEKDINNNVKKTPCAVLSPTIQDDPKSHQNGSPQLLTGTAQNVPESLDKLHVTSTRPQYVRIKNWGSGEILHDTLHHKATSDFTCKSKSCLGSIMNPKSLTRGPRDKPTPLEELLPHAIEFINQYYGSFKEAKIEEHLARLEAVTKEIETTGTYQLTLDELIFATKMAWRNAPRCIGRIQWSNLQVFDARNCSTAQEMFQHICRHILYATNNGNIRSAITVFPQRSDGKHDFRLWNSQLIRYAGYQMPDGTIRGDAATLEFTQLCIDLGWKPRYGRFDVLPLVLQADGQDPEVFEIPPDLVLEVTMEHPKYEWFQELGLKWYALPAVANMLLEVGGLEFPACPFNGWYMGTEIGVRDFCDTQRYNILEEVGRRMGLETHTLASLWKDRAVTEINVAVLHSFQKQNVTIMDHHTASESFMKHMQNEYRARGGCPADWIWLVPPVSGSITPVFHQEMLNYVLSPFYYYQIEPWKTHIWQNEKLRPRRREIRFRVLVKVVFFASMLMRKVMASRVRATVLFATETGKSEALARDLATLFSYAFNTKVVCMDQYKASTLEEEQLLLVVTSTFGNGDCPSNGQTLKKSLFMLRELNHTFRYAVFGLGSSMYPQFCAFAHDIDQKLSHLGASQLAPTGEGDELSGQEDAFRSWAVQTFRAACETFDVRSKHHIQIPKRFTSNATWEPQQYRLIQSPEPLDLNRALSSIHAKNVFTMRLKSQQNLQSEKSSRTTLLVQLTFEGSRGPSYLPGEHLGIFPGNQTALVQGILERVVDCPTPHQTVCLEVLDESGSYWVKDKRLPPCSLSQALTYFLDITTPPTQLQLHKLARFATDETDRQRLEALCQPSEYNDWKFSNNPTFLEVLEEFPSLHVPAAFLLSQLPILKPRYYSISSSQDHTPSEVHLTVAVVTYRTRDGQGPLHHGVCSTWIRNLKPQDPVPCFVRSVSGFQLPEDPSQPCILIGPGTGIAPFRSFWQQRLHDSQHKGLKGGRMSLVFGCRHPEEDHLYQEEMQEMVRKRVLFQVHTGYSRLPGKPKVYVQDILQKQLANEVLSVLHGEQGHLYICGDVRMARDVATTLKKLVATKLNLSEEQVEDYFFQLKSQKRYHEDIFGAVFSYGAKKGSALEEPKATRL
How it was run: (§2)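 Murine macrophages seeded at 4 x10^4 per well with compound at 50 or 100 µM, with or without LPS (100 ng/mL), overnight under standard conditions. Supernatant mixed 1:1 with Griess reagent and read at 570 nm. Nitrite quantified from a NaNO2 standard curve. Triplicates in three independent experiments.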

[5] = molecular target: T2, Nitric oxide synthase, inducible (Mus musculus); assay: Inhibition of iNOS in mouse macrophages assessed as reduction in LPS-induced nitric oxide production at 100 uM incubated for overnight by griess assay relative to control; how it was run: as §2
Rattus norvegicus = assay: Antiinflammatory activity in Wistar rat assessed as inhibition of carrageenan-induced paw edema formation at 100 mg/kg, po administered 1 hr before carrageenan stimulation and measured after up to 6 hrs relative to control; type: functional
How it was run: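 Male Wistar rats (250–300 g), N = 5 per group, dosed orally 1 h before 0.1 mL of 1% carrageenan in physiological saline was injected into the right paw. Paw volume was read by plethysmometer at 0, 1, 2, 3, 4, 5 and 6 h. Edema was taken as the right-minus-left paw volume difference. % inhibition = (untreated − treated)/untreated × 100 at each time point.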

RAW264.7 = assay: Cytotoxicity against mouse RAW264.7 cells assessed as reduction in cell viability at 500 uM measured after 24 hrs by MTT assay; type: cell-based; conditions: raw264.7, 24 h; how it was run: as §1
[6] = Cytotoxicity against mouse RAW264.7 cells assessed as cell viability at 500 uM measured after 24 hrs by MTT assay relative to control; type: cell-based; conditions: read-out: Activity; how it was run: as §1
[7] = molecular target: T3, Prostaglandin G/H synthase 2 (Homo sapiens, UniProt P35354); assay: Inhibition of human recombinant COX-2 using arachidonic acid as substrate preincubated for 15 mins followed by substrate addition and measured after 5 mins by […]-based fluorescence assay
T3 sequence (P35354 whole entry): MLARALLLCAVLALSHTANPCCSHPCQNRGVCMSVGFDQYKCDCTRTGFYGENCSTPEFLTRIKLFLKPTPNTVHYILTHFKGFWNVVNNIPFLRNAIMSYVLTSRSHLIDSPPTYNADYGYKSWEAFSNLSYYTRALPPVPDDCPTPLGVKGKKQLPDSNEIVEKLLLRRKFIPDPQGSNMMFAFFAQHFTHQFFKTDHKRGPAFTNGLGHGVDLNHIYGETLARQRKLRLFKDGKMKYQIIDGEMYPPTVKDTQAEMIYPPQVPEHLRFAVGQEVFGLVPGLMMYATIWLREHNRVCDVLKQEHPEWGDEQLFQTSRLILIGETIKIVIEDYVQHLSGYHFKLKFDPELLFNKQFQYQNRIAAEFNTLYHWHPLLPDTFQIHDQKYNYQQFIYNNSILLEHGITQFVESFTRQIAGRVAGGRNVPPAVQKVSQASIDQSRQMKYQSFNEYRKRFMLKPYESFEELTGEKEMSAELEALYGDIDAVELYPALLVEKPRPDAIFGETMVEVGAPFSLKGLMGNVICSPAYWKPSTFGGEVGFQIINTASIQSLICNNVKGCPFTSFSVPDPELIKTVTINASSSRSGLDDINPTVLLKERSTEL
How it was run: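 Human recombinant COX-2 preincubated 15 min in buffer with compound (100 µM) or DuP-697 as reference. ADHP and arachidonic acid then added, and resorufin fluorescence read after 5 min (ex 530–540 / em 585–595 nm).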

| inhibition [2] | Selectivity Index [3] | inhibition [4] | inhibition [5] | IC50 [7] | Structure (SMILES) | viability at 24 h, 100 µM [1] | inhibition (Rattus norvegicus) | Activity (RAW264.7) | inhibition in vivo at 100 mg/kg (Rattus norvegicus) | viability at 24 h, 500 µM [6] |
| --- | --- | --- | --- | --- | --- | --- | --- | --- | --- | --- |
| 23.4% | 2.68 | 79.8% | 87.3% | – | Cc1ccc(-c2ncc(Cl)cc2-c2ccc(S(C)(=O)=O)cc2)cn1 [ETORICOXIB] | – | – | – | 35% | – |
| 29.7% | 1.55 | 42.5% | 44.1% | 173 µM | Nc1ccc(-c2nc3ccccc3n2-c2ccc(N)cc2)cc1 | > 90% | Active | – | – | ≥ 80% |
| 59.5% | 0.53 | 10.1% | 15.3% | – | CC(=O)Nc1ccc(-c2nc3ccccc3n2-c2ccc(NC(C)=O)cc2)cc1 | > 90% | Active | – | – | – |
| 18.3% | 2.77 | 46.5% | 45.8% | 102 µM | O=[N+]([O-])c1ccc(-n2c(-c3ccc(Br)cc3)nc3ccccc32)cc1 | > 90% | – | Toxic | 42% | – |
| 40.6% | 1.05 | 38.1% | 44% | 162 µM | O=[N+]([O-])c1ccc(-n2c(-c3ccccc3)nc3ccccc32)cc1 | > 90% | Active | Toxic | – | – |
| 29.3% | 1.63 | 22.4% | 33.8% | – | O=[N+]([O-])c1ccc(-c2nc3ccccc3n2-c2ccc([N+](=O)[O-])cc2)cc1 | ≤ 90% | – | – | 42% | ≤ 90% |
| 17.6% | 1.37 | 53.2% | 53.9% | – | O=[N+]([O-])c1ccc(-n2c(-c3ccc(Cl)cc3)nc3ccccc32)cc1 | > 90% | Active | Toxic | – | – |
| 39% | 1.15 | 24.9% | 52.2% | 193 µM | Nc1ccc(-n2c(-c3ccc(Cl)cc3)nc3ccccc32)cc1 | > 90% | Active | – | – | ≥ 80% |

The remaining lines, values behind:

| Structure (SMILES) | inhibition [2] | Selectivity Index [3] | inhibition [4] | inhibition [5] | IC50 [7] | viability at 24 h, 100 µM [1] | inhibition (Rattus norvegicus) | Activity (RAW264.7) | inhibition in vivo at 100 mg/kg (Rattus norvegicus) | viability at 24 h, 500 µM [6] |
| --- | --- | --- | --- | --- | --- | --- | --- | --- | --- | --- |
| CC(=O)Nc1ccc(-n2c(-c3ccc(Cl)cc3)nc3ccccc32)cc1 | 47.4% | 0.51 | 75.9% | 86.4% | – | > 90% | Active | – | – | – |
| N#Cc1ccc(-c2nc3ccccc3n2-c2ccc([N+](=O)[O-])cc2)cc1 | 29% | 1.63 | 24.4% | 46% | – | > 90% | Active | Toxic | – | – |
| CC(C)Cc1ccc(C(C)C(=O)O)cc1 (centres undefined) [IBUPROFEN] | 56.6% | – | 82.1% | 83.7% | – | – | – | – | 42% | – |
| Nc1ccc(-n2c(-c3ccc(Br)cc3)nc3ccccc32)cc1 | 62.3% | 0.11 | 62.5% | 74.2% | – | > 90% | Active | – | – | ≥ 80% |
| O=C(O)c1ccc(-c2nc3ccccc3n2-c2ccc([N+](=O)[O-])cc2)cc1 | 31% | 1.06 | 32.6% | 46.2% | – | > 90% | Active | Toxic | – | – |
| CC(=O)Nc1ccc(-n2c(-c3ccc(Br)cc3)nc3ccccc32)cc1 | 48.7% | 0.58 | 77.3% | 83.6% | – | > 90% | Active | – | – | – |
